# Reference: ChEMBL document CHEMBL1123247, “Nucleoside conjugates. 7. Synthesis and antitumor activity of 1-beta-D-arabinofuranosylcytosine conjugates of ether lipids” (J Med Chem, 1986)
# Assays:
# [1] = tested on: P388; assay: Antitumor activity against the ip implanted P388 leukemia in mice expressed as optimal dose (1 qd treatment schedule) required to produce greatest increase in life span was determined; format: functional, Mus musculus
# Summary of the method: (§1)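 P388 leukemia: 1 × 10^6 cells were given ip on day 0 to DBA/2J mice, groups of 6 (23-33 g). Treatment was ip from 24 h after inoculation, vehicle 0.9% NaCl with 0.5% Tween-80. Mice were observed daily until death or 45 days. Median survival T/C was calculated from survivors per NCI protocols, and ILS = (T/C − 1) × 100. Active range means doses giving ILS ≥25%; optimal dose means greatest ILS.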
# [2] = tested on: L1210; assay: Antitumor activity against the ip implanted L1210 leukemia in mice expressed as optimal dose (1 qd treatment schedule) required to produce greatest increase in life span was determined; format: functional, Mus musculus
# Summary of the method: (§2)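 DBA/2J mice, groups of 6 (23-28 g), were inoculated ip with 1 × 10^6 L1210 cells on day 0. Dosing was ip from 24 h, in 0.9% NaCl with 0.5% Tween-80 (sonicated solution or suspension). Mice were observed daily until death or day 45. Median survival T/C followed NCI protocols, and ILS = (T/C − 1) × 100. Active range means doses giving ILS ≥25%; optimal dose means greatest ILS.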
# [3] = tested on: L1210; assay: Antitumor activity was determined against the ic implanted L1210 lymphoid leukemia in mice by change in […] at 100 mg/kg (1 qd treatment schedule) dosage; format: functional, Mus musculus
# Summary of the method: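 DBA/2J mice, 6 per group (wt 26-32 g), inoculated ic with 1×10^5 L1210 cells on day 0. Dosing ip began 24 h after inoculation, with a sonicated solution or suspension in 0.9% NaCl containing 0.5% Tween-80, given over a range of doses. Animals were followed daily until death. Body weight change, median survival T/C, and %ILS = (T/C − 1) × 100 were computed from survivors per NCI protocols.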
# [4] = tested on: L1210; assay: Antitumor activity was determined against the ic implanted L1210 lymphoid leukemia in mice by percent increase in life span at 100 mg/kg (1 qd treatment schedule) dosage; format: functional, Mus musculus
# Summary of the method: (§3)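 DBA/2J mice, groups of 6 (26-32 g), got 1 × 10^5 L1210 cells ic on day 0. Dosing was ip starting 24 h later, as a sonicated solution or suspension in 0.9% NaCl with 0.5% Tween-80, over a wide dose range. Mice were followed daily until death. Median survival T/C was taken from survivors per NCI protocols, and ILS = (T/C − 1) × 100. Active range means doses giving ILS ≥25%; optimal dose means greatest ILS.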
# [5] = tested on: L1210; assay: Antitumor activity was determined against the ic implanted L1210 lymphoid leukemia in mice by range in survival days at 100 mg/kg (1 qd treatment schedule) dosage; Range is 14-18; format: functional, Mus musculus
# [6] = tested on: L1210; assay: Antitumor activity was determined against the ip implanted L1210 leukemia in mice by percent increase in life span at 200 mg/kg (treatment of 1qd schedule) dosage; format: functional, Mus musculus; conditions: route intraperitoneal
# Summary of the method: (§4)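 DBA/2J mice in groups of 6 (wt 23-28 g) were inoculated ip with 1×10^6 L1210 cells on day 0. Dosing was ip from 24 h, in 0.9% NaCl with 0.5% Tween-80 (conjugates sonicated), across a range of doses. Mice were observed daily until death or 45 days. Median T/C was computed from survivors per NCI protocols, and ILS = (T/C − 1)×100.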
# [7] = tested on: L1210; assay: Antitumor activity was determined against the ip implanted L1210 leukemia in mice by range in survival days at 200 mg/kg (treatment of 1qd schedule) dosage; Range is 12->45; format: functional, Mus musculus; conditions: route intraperitoneal
# Summary of the method: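 DBA/2J mice, 23-28 g, in groups of 6, were inoculated ip with 1×10^6 L1210 cells on day 0. Dosing was ip starting 24 h later on the stated daily schedules. Conjugates were given as sonicated solutions and reference prodrugs as suspensions in 0.9% NaCl with 0.5% Tween-80. Mice were observed daily until death or 45 days. Median survival T/C was calculated from survivors per NCI protocols.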
# [8] = tested on: P388; assay: Antitumor activity was determined against the ip implanted P388 leukemia in mice by percent median survival rate (treated/control) at 100 mg/kg (treatment of 1qd schedule) dosage; >45.0/12.0; conditions: route intraperitoneal
# [9] = tested on: L1210; assay: Antitumor activity against ip implanted L1210 leukemia in mice expressed as active dose range (1 qd treatment schedule) required to produce increase in life span by >25% was determined; Range is 100-250; format: functional, Mus musculus; summary of the method: as §2
# [10] = tested on: P388; assay: Antitumor activity was determined against the ip implanted L1210 leukemia in mice by change in […] at 100 mg/kg (treatment of 1qd schedule) dosage; format: functional, Mus musculus; conditions: route intraperitoneal, in the assay text read “P388 leukemia” for “L1210 leukemia”
# [11] = tested on: L1210; assay: Antitumor activity against the ic implanted L1210 lymphoid leukemia in mice expressed as optimal dose (1 qd treatment schedule) required to produce greatest increase in life span was determined; format: functional, Mus musculus; summary of the method: as §3
# [12] = tested on: L1210; assay: Antitumor activity was determined against the ip implanted L1210 leukemia in mice by 45-day survivors in mice at 200 mg/kg (treatment of 1qd schedule) dosage; format: functional, Mus musculus; conditions: route intraperitoneal; summary of the method: as §4
# [13] = tested on: P388; assay: Antitumor activity was determined against the ip implanted P388 leukemia in mice by range in survival days at 100 mg/kg (treatment of 1qd schedule) dosage; Range is 28->45; conditions: route intraperitoneal
# [14] = tested on: P388; assay: Antitumor activity against ip implanted P388 leukemia in mice expressed as active dose range (1 qd treatment schedule) required to produce increase in life span by >25% was determined; Range is 50-100; format: functional, Mus musculus; summary of the method: as §1
# [15] = tested on: P388 leukemia (mouse); assay: Antitumor activity was determined against the ip implanted P388 leukemia in mice by 45-day survivors in mice at 100 mg/kg (treatment of 1qd schedule) dosage; conditions: route intraperitoneal
# [16] = tested on: P388; assay: Antitumor activity was determined against the ip implanted P388 leukemia in mice by percent increase in life span at 100 mg/kg (treatment of 1qd schedule) dosage; conditions: route intraperitoneal
# [17] = tested on: L1210; assay: Antitumor activity was determined against the ip implanted L1210 leukemia in mice by change in […] at 200 mg/kg (treatment of 1qd schedule) dosage; format: functional, Mus musculus; conditions: route intraperitoneal
# Summary of the method: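 DBA/2J mice, 6 per group (wt 23-28 g), inoculated ip with 1×10^6 L1210 cells on day 0. Treatment was given ip in 0.9% NaCl with 0.5% Tween-80, starting 24 h later. Weight change was taken on day 8. Mice were observed daily until death or 45 days. Median survival T/C and %ILS = (T/C − 1) × 100 came from survivors per NCI protocols, and 45-day survivors were counted.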
# [18] = tested on: L1210; assay: Antitumor activity was determined against the ic implanted L1210 lymphoid leukemia in mice by […] at 100 mg/kg (1 qd treatment schedule) dosage; 17.5-7.0; format: functional, Mus musculus; summary of the method: as §3
# [19] = tested on: L1210; assay: Antitumor activity was determined against the ip implanted L1210 leukemia in mice by median survival time at 200 mg/kg (treatment of 1qd schedule) dosage; 17.5/7.0; conditions: route intraperitoneal
structure (smiles),measurement,setting,value
CCCCCCCCCCCCCCCC(=O)OC[C@H]1O[C@@H](n2ccc(N)nc2=O)[C@@H](O)[C@@H]1O,Optimal dose,[1],100 mg
same,Optimal dose,[2],200 mg/kg/day
same,Weight change,[3],-2.03 g mouse-1
same,ILS,[4],150
same,Range,[5],14
same,ILS,[6],150
same,Range,[7],12
same,median survival time,[8],> 45 days
same,Active dose range,[9],100 mg/kg/day
same,Weight change,[10],0.3 g mouse-1
same,Optimal dose,[11],100 mg
same,Survivors,[12],1
same,Range,[13],28
same,Active dose range,[14],50 mg/kg/day
same,Survivors,[15],4
same,ILS,[16],>275
same,Weight change,[17],2 g mouse-1
same,median survival time,[18],17.5 days
same,median survival time,[19],17.5 days
